This note sets out measurements from ChEMBL document CHEMBL4811218, “Discovery and optimization of withangulatin A derivatives as novel glutaminase 1 inhibitors for the treatment of triple-negative breast cancer” (Eur J Med Chem, 2021).

Usually IC50 stands for the concentration that inhibits the measured activity by half. A lower IC50 goes with inhibition by little substance. In general, inhibition refers to the change of the read-out against control, counted positive when it falls. A high value points to a strong effect.

The subject of experiment [1] is MDA-MB-231. The experiment in a line: Antiproliferative activity against human MDA-MB-231 cells after 24 hrs by MTT assay. Format: functional, cell-based. As to conditions: MDA-MB-231, 24 h. For orientation: Formazan colour is commonly taken as a measure of viable cells.
The target in experiment [2] is T1, Glutaminase kidney isoform, mitochondrial (Homo sapiens, UniProt O94925).
T1 sequence (O94925 whole entry): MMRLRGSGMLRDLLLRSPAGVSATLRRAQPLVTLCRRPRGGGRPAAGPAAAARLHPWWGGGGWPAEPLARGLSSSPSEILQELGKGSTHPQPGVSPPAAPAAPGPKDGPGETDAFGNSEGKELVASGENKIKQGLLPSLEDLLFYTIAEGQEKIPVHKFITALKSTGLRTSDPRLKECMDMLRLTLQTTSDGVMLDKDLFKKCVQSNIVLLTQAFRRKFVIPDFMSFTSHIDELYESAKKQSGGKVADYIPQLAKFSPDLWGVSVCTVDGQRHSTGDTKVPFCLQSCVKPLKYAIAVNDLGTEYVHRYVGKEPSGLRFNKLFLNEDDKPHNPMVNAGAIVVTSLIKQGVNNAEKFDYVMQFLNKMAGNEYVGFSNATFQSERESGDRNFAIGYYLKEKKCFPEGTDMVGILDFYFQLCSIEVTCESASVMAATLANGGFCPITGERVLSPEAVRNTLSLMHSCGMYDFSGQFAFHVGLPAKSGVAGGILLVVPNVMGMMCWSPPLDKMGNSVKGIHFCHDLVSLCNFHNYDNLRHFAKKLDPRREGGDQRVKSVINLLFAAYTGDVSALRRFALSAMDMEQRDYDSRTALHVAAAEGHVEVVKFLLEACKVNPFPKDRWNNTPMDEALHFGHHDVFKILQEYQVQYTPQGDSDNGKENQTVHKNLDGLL
The experiment in a line: Inhibition of human GLS1. An outline of the steps:
(§1)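 Human GLS1 hydrolase activity measured with a commercial GLS1 inhibitor screening kit, following the manufacturer's protocol. Single-point screening was run at 10 μM.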

The subject of experiment [3] is MDA-MB-231. Briefly: Antiproliferative activity against human MDA-MB-231 cells after 24 hrs by MTT assay relative to control. In kind it is functional. A digest of the protocol:
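MDA-MB-231 cells kept in DMEM with 10% FBS at 37°C, 5% CO2. Seeded at 5×10^3 cells/well and left 24 h, then exposed to compounds at 0.078-10 µM for 24 h. 0.1% DMSO served as the vehicle control. MTT added for 4 h, formazan dissolved in DMSO, absorbance read at 570 nm. IC50 derived. Each run in triplicate, repeated at least three times.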

Experiment [4] addresses T2, Glutaminase kidney isoform, mitochondrial (Homo sapiens) (UniProt O94925).
T2 sequence (whole entry): T1 sequence (O94925 whole entry)
Briefly: Inhibition of human GLS1 at 10 uM relative to control. A digest of the protocol: as §1

Bounds are passed on as bounds.

With `CC(=O)O[C@H]1C=C([C@H](C)[C@H]2CC(C)=C(C)C(=O)O2)[C@@]2(C)CC[C@H]3[C@@H](C[C@H]4O[C@]45[C@@H](O)C=CC(=O)[C@]35C)[C@@]12O`, the IC50 in experiment [1] is 6.34 µM; in experiment [2], 18.2 µM. Further, the “inhibition (INH)” value in experiment [3] is reported as 74.7%. In addition, in experiment [4], the inhibition was 41.4%.
`CC(=O)O[C@H]1C=C([C@H](C)[C@H]2CC(C)=C(C)C(=O)O2)[C@@]2(C)CC[C@H]3[C@@H](C[C@H]4O[C@]45[C@@H](OC(=O)CCCC(=O)Nc4ccc(F)cc4)C=CC(=O)[C@]35C)[C@@]12O` came in with an IC50 in experiment [1] of 0.49 µM. The “inhibition (INH)” value in experiment [3] is 95.4%. This molecule returned an inhibition in experiment [4] of less than 50%.
`COc1ccc(NC(=O)/C=C/C(=O)O[C@H]2C(Nc3ccc(OC)cc3)CC(=O)[C@]3(C)[C@H]4CC[C@]5(C)C([C@H](C)[C@H]6CC(C)=C(C)C(=O)O6)=C[C@H](OC(C)=O)[C@]5(O)[C@@H]4C[C@H]4O[C@@]423)cc1` (stereo not given in full): in experiment [1], the IC50 was more than 50 µM. In experiment [3], the “inhibition (INH)” value amounted to 0%. This molecule also registered an inhibition in experiment [4] of less than 50%.
